What was measured:
Mus musculus [1] = assay: The in vivo tissue distribution of mouse blood without Propranolol preadministration in 40 min, value was fractional dose per fractional body weight of the organ
Mus musculus [2] = assay: The in vivo tissue distribution of mouse kidney without Propranolol preadministration in 20 min, value was fractional dose per fractional body weight of the organ
Mus musculus [3] = assay: The in vivo tissue distribution of mouse liver with Propranolol preadministration in 120 min, value was fractional dose per fractional body weight of the organ; assay type: ADME, organism-based; conditions: 2 h
Method in brief: (§1)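 Male CF-1 mice (25–30 g), anesthetised with 2 mg sodium pentobarbital ip 30 min before tracer. Where blocked, propranolol iv via tail vein (0.1 mL of […]; […]) about 30 min before tracer. Tracer given by tail vein, 0.1 mL at 1–2 mCi/mL. Mice killed by cervical dislocation at set times, organs weighed and counted. %ID/g × body weight/100 gives unitless uptake. Heart, brain, blood, lung, kidney, liver and bone n=5; average ± SD.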

Mus musculus [4] = assay: The in vivo tissue distribution of mouse blood without Propranolol preadministration in 20 min, value was fractional dose per fractional body weight of the organ
Mus musculus [5] = assay: The in vivo tissue distribution of mouse kidney without Propranolol preadministration in 10 min, value was fractional dose per fractional body weight of the organ
Mus musculus [6] = assay: The in vivo tissue distribution of mouse brain with Propranolol administration after 10 min, value was fractional dose per fractional body weight of the organ; assay type: ADME, organism-based
Method in brief: as §1

Mus musculus [7] = assay: The in vivo tissue distribution of mouse heart with Propranolol administration after 10 min, value was fractional dose per fractional body weight of the organ; assay type: ADME, organism-based
Method in brief: (§2)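 Male CF-1 mice (25–30 g) anaesthetised with 2 mg sodium pentobarbital ip; blocked group given 0.1 mL of […] propranolol iv via tail vein (200 μg, 6.6 mg/kg), tracer 30 min later. 0.1 mL of 1–2 mCi/mL [18F]-labelled enantiomer iv via tail vein; killed by cervical dislocation, organs weighed and counted against weighed standards. %ID/g × body weight/100 gives unitless uptake; five mice per point (heart, blood, lung, kidney, liver, bone); mean ± SD.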

Mus musculus [8] = assay: The in vivo tissue distribution of mouse liver with Propranolol administration after 60 min, value was fractional dose per fractional body weight of the organ; assay type: ADME, organism-based; conditions: 1 h
Method in brief: as §2

Mus musculus [9] = assay: The in vivo tissue distribution of mouse bone with Propranolol preadministration in 90 min, value was fractional dose per fractional body weight of the organ; assay type: ADME, organism-based, Bone element; conditions: 1.5 h
Method in brief: as §2

Mus musculus [10] = assay: The in vivo tissue distribution of mouse brain with Propranolol administration after 120 min, value was fractional dose per fractional body weight of the organ; assay type: ADME, organism-based; conditions: 2 h
Method in brief: (§3)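 Male CF-1 mice (25–30 g), given 2 mg sodium pentobarbital ip 30 min before tracer. Blocked groups received propranolol iv by tail vein, 0.1 mL of 1 mg/mL. About 30 min later, 0.1 mL of [18F]tracer (1–2 mCi/mL) was injected by tail vein. Mice were killed by cervical dislocation at set times, and organs were weighed and counted. Uptake is %ID/g × body weight/100, average ± SD; n=5 for heart, brain, blood, lung, kidney, liver and bone.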

Mus musculus [11] = assay: The in vivo tissue distribution of mouse bone with Propranolol administration after 180 min, value was fractional dose per fractional body weight of the organ; assay type: ADME, organism-based, Bone element; conditions: 3 h
Method in brief: as §3

Mus musculus [12] = assay: The in vivo tissue distribution of mouse liver without Propranolol preadministration in 60 min, value was fractional dose per fractional body weight of the organ; conditions: 1 h
Mus musculus [13] = assay: The in vivo tissue distribution of mouse lung without Propranolol preadministration in 180 min, value was fractional dose per fractional body weight of the organ; conditions: 3 h
Mus musculus [14] = assay: The in vivo tissue distribution of mouse blood without Propranolol preadministration in 60 min, value was fractional dose per fractional body weight of the organ; conditions: 1 h
Mus musculus [15] = assay: The in vivo tissue distribution of mouse lung without Propranolol preadministration in 90 min, value was fractional dose per fractional body weight of the organ; conditions: 1.5 h
Mus musculus [16] = assay: The in vivo tissue distribution of mouse liver without Propranolol preadministration in 10 min, value was fractional dose per fractional body weight of the organ
Mus musculus [17] = assay: The in vivo tissue distribution of mouse lung without Propranolol preadministration in 20 min, value was fractional dose per fractional body weight of the organ
Mus musculus [18] = assay: The in vivo tissue distribution of mouse heart without Propranolol preadministration in 60 min, value was fractional dose per fractional body weight of the organ; conditions: 1 h
Mus musculus [19] = assay: The in vivo tissue distribution of mouse lung with Propranolol administration after 120 min, value was fractional dose per fractional body weight of the organ; assay type: ADME, organism-based; conditions: 2 h
Method in brief: as §2

Mus musculus [20] = assay: The in vivo tissue distribution of mouse heart with Propranolol preadministration in 10 min, value was fractional dose per fractional body weight of the organ; assay type: ADME, organism-based
Method in brief: as §1

Mus musculus [21] = assay: The in vivo tissue distribution of mouse liver with Propranolol administration after 90 min, value was fractional dose per fractional body weight of the organ; assay type: ADME, organism-based; conditions: 1.5 h
Method in brief: as §3

Mus musculus [22] = assay: The in vivo tissue distribution of mouse lung without Propranolol preadministration in 120 min, value was fractional dose per fractional body weight of the organ; conditions: 2 h
Mus musculus [23] = assay: The in vivo tissue distribution of mouse heart with Propranolol administration after 20 min, value was fractional dose per fractional body weight of the organ; assay type: ADME, organism-based
Method in brief: as §1

Mus musculus [24] = assay: The in vivo tissue distribution of mouse kidney with Propranolol administration after 90 min, value was fractional dose per fractional body weight of the organ; assay type: ADME, organism-based; conditions: 1.5 h
Method in brief: as §1

Mus musculus [25] = assay: The in vivo tissue distribution of mouse kidney with Propranolol administration after 40 min, value was fractional dose per fractional body weight of the organ; assay type: ADME, organism-based
Method in brief: as §3

Mus musculus [26] = assay: The in vivo tissue distribution of mouse heart with Propranolol administration after 60 min, value was fractional dose per fractional body weight of the organ; assay type: ADME, organism-based; conditions: 1 h
Method in brief: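 Male CF-1 mice, 25–30 g, anesthetized with 2 mg sodium pentobarbital ip. Propranolol pretreatment was 0.1 mL of 1 mg/mL iv by tail vein. About 30 min later, 0.1 mL of 1–2 mCi/mL [18F]tracer was given by tail vein. Mice were killed by cervical dislocation at set times. Organs were weighed and counted against weighed dose standards. %ID/g × body weight/100 gave fractional dose per fractional body weight. Blood and heart n=5.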

Mus musculus [27] = assay: The in vivo tissue distribution of mouse blood with Propranolol administration after 40 min, value was fractional dose per fractional body weight of the organ; assay type: ADME, organism-based
Method in brief: as §1

Mus musculus [28] = assay: The in vivo tissue distribution of mouse kidney without Propranolol preadministration in 120 min, value was fractional dose per fractional body weight of the organ; conditions: 2 h
Mus musculus [29] = assay: The in vivo tissue distribution of mouse brain without Propranolol preadministration in 60 min, value was fractional dose per fractional body weight of the organ; conditions: 1 h

Compound | Dose/organ (Mus musculus [1]) | Dose/organ (Mus musculus [2]) | Dose/organ (Mus musculus [3]) | Dose/organ (Mus musculus [4]) | Dose/organ (Mus musculus [5]) | Dose/organ (Mus musculus [6]) | Dose/organ (Mus musculus [7]) | Dose/organ (Mus musculus [8]) | Dose/organ (Mus musculus [9]) | Dose/organ (Mus musculus [10]) | Dose/organ (Mus musculus [11]) | Dose/organ (Mus musculus [12]) | Dose/organ (Mus musculus [13]) | Dose/organ (Mus musculus [14]) | Dose/organ (Mus musculus [15]) | Dose/organ (Mus musculus [16]) | Dose/organ (Mus musculus [17]) | Dose/organ (Mus musculus [18]) | Dose/organ (Mus musculus [19]) | Dose/organ (Mus musculus [20]) | other results
CC(C[18F])NC[C@H](O)COc1cccc2[nH]c3ccccc3c12 (stereo partly drawn) | 0.69 | 2.89 | 0.96 | 0.71 | 4.18 | 1.23 | 1.06 | 1.17 | 1.13 | 0.11 | 2.72 | 1.32 | 4.8 | 0.6 | 5.88 | 3.55 | 7.46 | 0.61 | 0.52 | 1.1 | Dose/organ (Mus musculus [21]): 1.39; Dose/organ (Mus musculus [22]): 4.82; Dose/organ (Mus musculus [23]): 0.63; Dose/organ (Mus musculus [24]): 0.92; Dose/organ (Mus musculus [25]): 1.64; Dose/organ (Mus musculus [26]): 0.29; Dose/organ (Mus musculus [27]): 0.35; Dose/organ (Mus musculus [28]): 0.83; Dose/organ (Mus musculus [29]): 0.81
CC(C[18F])NC[C@@H](O)COc1cccc2[nH]c3ccccc3c12 (stereo partly drawn) | 0.63 | 4.8 | 0.94 | 0.75 | 4.6 | 1.04 | 1 | 1.61 | 1 | 0.12 | 2.98 | 2.56 | 0.84 | 0.42 | 1.55 | 3.08 | 5.1 | 0.56 | 0.45 | 0.93 | Dose/organ (Mus musculus [21]): 1.17; Dose/organ (Mus musculus [22]): 1.29; Dose/organ (Mus musculus [23]): 0.85; Dose/organ (Mus musculus [24]): 1.57; Dose/organ (Mus musculus [25]): 2.7; Dose/organ (Mus musculus [26]): 0.57; Dose/organ (Mus musculus [27]): 0.57; Dose/organ (Mus musculus [28]): 1; Dose/organ (Mus musculus [29]): 0.37
